Calls of active or inactive are those of the source. The calls are words filed in the database; no cut-off is given here.
Legend:
Mino = experiment: Antiproliferative activity against human Mino cells at 100 uM preincubated for 48 hrs followed by thymidine addition measure after 16 hrs by Thymidine incorporation assay; assay type: functional, cell-based
Summary of the method: (§1)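 MCL lines treated 48 h with compound re-added daily, alone or with co-drug (ibrutinib 25 µM where used), then thymidine added for a further 16 h; proliferation read as thymidine incorporation.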

[1] = target: Eukaryotic translation initiation factor 4E (Homo sapiens) (UniProt P06730); experiment: Inhibition of eIF4E in human Z138 cells assessed as disruption of interaction between protein and mRNA 5'-cap at 10 to 100 uM by m7GTP pull-down assay; assay type: cell-based
Sequence of Eukaryotic translation initiation factor 4E (Homo sapiens) (P06730 whole entry): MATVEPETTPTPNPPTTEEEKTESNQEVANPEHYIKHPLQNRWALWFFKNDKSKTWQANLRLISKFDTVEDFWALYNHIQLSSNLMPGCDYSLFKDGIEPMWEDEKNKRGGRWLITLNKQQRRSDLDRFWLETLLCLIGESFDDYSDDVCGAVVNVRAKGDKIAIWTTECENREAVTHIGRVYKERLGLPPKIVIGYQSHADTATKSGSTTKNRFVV
Summary of the method: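 Eight to ten million treated MCL cells washed in cold PBS, lysed in cap binding buffer, and eIF4E binding captured on m7GTP-Sepharose beads (pull-down).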

Granta-519 [2] = experiment: Antiproliferative activity against human GRANTA-519 cells preincubated for 48 hrs followed by thymidine addition measure after 16 hrs by Thymidine incorporation assay; assay type: functional, cell-based; summary of the method: as §1
Granta-519 [3] = experiment: Antiproliferative activity against human GRANTA-519 cells at 200 uM preincubated for 48 hrs followed by thymidine addition measure after 16 hrs by Thymidine incorporation assay; assay type: functional; summary of the method: as §1
Rattus norvegicus = experiment: Clearance in Sprague-Dawley rat at 2.5 mg/kg, iv by LC-MS/MS analysis; assay type: ADME, organism-based; details: in vivo
Summary of the method: (§2)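 Female Sprague-Dawley rats (250-274 g, n=3, catheterized femoral/jugular veins) dosed once p.o. by gavage (25 mg/kg) then, after a 3-day washout, i.v. (2.5 mg/kg). Formulation: 10 mg/mL in 0.5% aqueous CMC with 5% DMSO. Serial blood draws to 480 min into K2EDTA; plasma protein-precipitated with acetonitrile plus internal standards; LC-MS/MS (positive MRM); non-compartmental PK; %F from dose-normalized AUC per rat.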

[4] = Oral bioavailability in Sprague-Dawley rat at 25 mg/kg by LC-MS/MS analysis; assay type: ADME, organism-based; details: in vivo; summary of the method: as §2
Z-138 = experiment: Antiproliferative activity against human Z138 cells at 200 uM preincubated for 48 hrs followed by thymidine addition measure after 16 hrs by Thymidine incorporation assay; assay type: functional; summary of the method: as §1
[5] = Cytotoxicity against human Mino cells assessed as reduction in cell survival at 100 uM after 48 hrs in presence of dexamethasone by Annexin V/propidium iodide based flow cytometric analysis
Summary of the method: (§3)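 MCL lines treated 48 h with compound re-added daily (alone or with co-drug; ibrutinib 25 µM), then survival assessed by Annexin V/PI flow cytometry.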

[6] = Cytotoxicity against human Mino cells assessed as reduction in cell survival at 100 uM after 48 hrs in presence of ibrutinib by Annexin V/propidium iodide based flow cytometric analysis; summary of the method: as §3

## CSCCOP(=O)(NCCc1c[nH]c2ccccc12)OC[C@H]1O[C@@H](n2c[n+](CCOc3ccc(Cl)cc3)c3c(=O)[nH]c(N)nc32)[C@H](O)[C@@H]1O (stereo not given in full)
Mino
  Activity: Active
[1]
  inhibition: Active
Granta-519 [2]
  Activity: Dose-dependent effect
  IC50: 50 µM
Granta-519 [3]
  Activity: 100%
Rattus norvegicus
  CL: 1800 mL/min/kg
[4]
  bioavailability: 23%
Z-138
  Activity: 100%
[5]
  Activity: Toxic
[6]
  Activity: Toxic
